PubChem BioAssay AID871 (The Scripps Research Institute Molecular Screening Center, 2007)
Among all 190,000 compounds or so, about 1,800 (0.95%) were called active. Only a selection was taken, and actives are over-represented in it overall. Unmarked numbers belong to inactive results.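 How the source made its calls: active means activation above the screen-wide mean of compound activation plus 3 SD (cut at about 130% in these data); inactive means the rest.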

Experiment: enhancers of STAT3 transcriptional signaling – U3A cells, luciferase, luminescence, MLSCN library, primary screen (AID 871);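 further: 0% = background luminescence of wells with medium and substrate only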
Conditions: IL-6 STAT3-luciferase reporter, at 5.6 µM, hits give high values, 100% = signal with IL-6 EC80 alone
In short: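 Test system: human U3A cells carrying STAT3-luciferase construct; control set: IL-6-only wells as 100% reference; timing: compound pre-incubation 1 h before IL-6, then 6 h stimulation at 37 °C; also added: IL-6 stimulus at 33 ng/mL final; evaluation: % activation versus median of IL-6-stimulated wells; detection: reporter luminescence signal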
With `COc1ccccc1N1CCN(C(=O)c2cc3c(-c4ccc(Cl)cc4)nn(C)c3s2)CC1` the activation (% of control) was 146% (active).
Molecule `CN(C)c1ccc(C=C2C(=O)OC3(CCCC3)OC2=O)cc1` has an activation (% of control) of 103%.
`Cn1c(-c2ccc(F)cc2)cnc1SCC(=O)NCc1ccco1` showed an activation (% of control) of 101%.
For `O=C(NCc1cccs1)C1CCN(S(=O)(=O)c2ccc(Cl)cc2)CC1`, the activation (% of control) was 104%.
In the case of `Cc1cccc(C(=O)N2CCc3c([nH]c4ccccc34)C2CC(C)C)n1` (stereo not drawn), the activation (% of control) is reported as 145% (active).
For `COc1ccc(C)cc1NC(=O)c1ccc(-c2ccc(C(C)=O)cc2)o1`, the activation (% of control) was 78.6%.
In the case of `O=C(CCc1nnc(CCCCc2ccccc2)o1)NC(c1cccnc1)C(F)(F)F` (stereo not drawn), the activation (% of control) is reported as 104%.
`Cc1ccc2c(c1)c1ncn(CCC3=CCCCC3)c(=O)c1n2C` gave an activation (% of control) of 104%.
For `CN(Cc1cccs1)C(=O)Cc1c[nH]c2ccccc12`, the activation (% of control) was 86%.
With `CCOC(=O)N1CCN(Cc2nc3ccc([N+](=O)[O-])cc3c(=O)n2-c2cccc(OC)c2)CC1` the activation (% of control) was 83.3%.
For `Cc1cc(C)cc(OCC(=O)NCc2cc(C)nc3ccccc23)c1`, the activation (% of control) was 92.5%.
With `CC1=NNC(=O)C1CCC(=O)N/N=C\c1ccc(Cl)c(Cl)c1` (stereo not drawn) the activation (% of control) was 108%.
In the case of `Cc1csc(CN(C)C(=O)CC2C(=O)NCCN2CC(C)(C)C)n1` (stereo not drawn), the activation (% of control) is reported as 96.6%.
For `O=[N+]([O-])c1ccccc1Nc1ccc(O)cc1`, the activation (% of control) was 104%.
For `NC(=O)CSc1c[nH]c2ccccc12`, the activation (% of control) was 143% (active).
For `Cc1cccc(CSc2nc3c(c(=O)n2C)SCC3)c1`, the activation (% of control) was 78.4%.
For `O=C(CSc1nc2ccccc2[nH]1)N/N=C/C=C\c1ccccc1[N+](=O)[O-]`, the activation (% of control) was 96.6%.
With `Cc1ccc(-n2c(SCC(=O)N/N=C/C=C/c3ccccc3[N+](=O)[O-])nc3ccccc3c2=O)cc1` the activation (% of control) was 97.7%.
For `COc1ccc2c(CC(=O)OCC(=O)Nc3ccccc3[N+](=O)[O-])coc2c1`, the activation (% of control) was 110%.
Work on `COc1cccc(-c2nn(C)c3sc(C(=O)N4CCN(c5ccccc5)CC4)cc23)c1` yielded an activation (% of control) of 103%.
`CCOP(=O)(OCC)C(Nc1cccc(C)c1)c1ccc(F)cc1` (stereo not drawn) gave an activation (% of control) of 95.7%.
Molecule `COc1ccc(OC)c(S(=O)(=O)Nc2ccccc2F)c1` has an activation (% of control) of 96.8%.
In the case of `N#Cc1c(C(F)(F)F)cc(-c2ccc(Cl)cc2)nc1SCC(=O)O`, the activation (% of control) is reported as 142% (active).
Work on `COc1cccc(C(=O)Nc2ccc(N3CCCC3)cc2)c1` yielded an activation (% of control) of 90.1%.
For `O=C(C1CCN(S(=O)(=O)Cc2ccccc2)CC1)N1CCCc2ccccc21`, the activation (% of control) was 136% (active).
In the case of `CCN(CCn1cccn1)C(=O)CC1C(=O)NCCN1Cc1cccc(OC)c1OC` (stereo not drawn), the activation (% of control) is reported as 106%.
`CCC(C)NC(=O)c1nn(C)c(=O)c2ccccc12` (stereo not drawn) showed an activation (% of control) of 100%.
With `COc1ccc(C(=O)Nc2ccccc2C(=O)N/N=C/c2ccccc2OC)cc1` the activation (% of control) was 105%.
With `O=C(NCc1ccco1)c1cccn2c(=O)c3c4c(sc3nc12)CCCC4` the activation (% of control) was 154% (active).
`Cc1ccc(-n2c(SCC(=O)Nc3ncc(Cl)cc3Cl)nc3ccccc32)cc1` showed an activation (% of control) of 98%.
With `CSc1nc(N(C)NC(=O)c2cccc(C)c2)c2ccccc2n1` the activation (% of control) was 139% (active).
`COc1ccccc1-c1nnc(SCC(=O)Nc2cc(C)on2)o1` gave an activation (% of control) of 91%.
`Cc1ccccc1NC(=O)CNc1ccccc1N1CCCCC1` gave an activation (% of control) of 101%.
Molecule `CCN(Cc1cc2cc(C)ccc2[nH]c1=O)S(=O)(=O)c1ccccc1` has an activation (% of control) of 91.2%.
`CCCCCCCC1(C)NC(=O)N(CC(=O)Nc2cc(C)on2)C1=O` (stereo not drawn) gave an activation (% of control) of 93.7%.
In the case of `Nc1ccc(S(=O)(=O)Nc2nccc(/C=C/c3ccc(Br)s3)n2)cc1`, the activation (% of control) is reported as 92.4%.
`COc1ccc(N2C(=O)CC(Nc3ccc(F)cc3)C2=O)c([N+](=O)[O-])c1` (stereo not drawn) gave an activation (% of control) of 92.9%.
`CCn1c(NC(=O)c2nn(C)cc2Br)nc2ccccc21` showed an activation (% of control) of 96.8%.
In the case of `O=[N+]([O-])c1cccc(Nc2c3ccccc3nc3ccccc23)c1`, the activation (% of control) is reported as 109%.
Work on `CCCOc1ccccc1C1CC(=O)Nc2cc3c(cc21)OCO3` (stereo not drawn) yielded an activation (% of control) of 66.4%.
With `CC(C)CNC(=O)COC(=O)/C=C/c1ccccc1[N+](=O)[O-]` the activation (% of control) was 145% (active).
In the case of `CCOC(=O)c1c(-c2ccccc2)csc1NC(=S)NC(=O)c1ccccc1`, the activation (% of control) is reported as 106%.
In the case of `CCC1CCCCN1C(=S)Nc1ccc(SC(F)F)cc1` (stereo not drawn), the activation (% of control) is reported as 94.3%.
`Nc1ccc(OCC(O)C[n+]2ccc(CCS(=O)(=O)[O-])cc2)cc1` (stereo not drawn) gave an activation (% of control) of 101%.
For `O=C(C1=C(O)C(=O)N(Cc2ccccc2)C1c1cccnc1)c1ccco1` (stereo not drawn), the activation (% of control) was 100%.
For `Cc1scc(C(=O)NNC(=S)NCC(C)C)c1C`, the activation (% of control) was 97.6%.
Molecule `COc1ccc(-n2c(=S)[nH]c3sc4c(c3c2=O)CCc2ccccc2-4)cc1` has an activation (% of control) of 112%.
Work on `CC(C)OCCCNC(=S)N1CCC(C(=O)c2ccc3c(c2)OCCO3)CC1` yielded an activation (% of control) of 102%.
Work on `COc1cc(-c2nnn(CC(=O)NCc3ccccc3)n2)cc(OC)c1OC` yielded an activation (% of control) of 99.5%.
With `c1ccc(-c2cn3c(n2)CCc2ccc4cccnc4c2-3)cc1` the activation (% of control) was 157% (active).
`O=C1NC(c2ccccc2)=NC1(Nc1ccccn1)C(F)(F)F` (stereo not drawn) showed an activation (% of control) of 100%.
Work on `COC(=O)CC(=O)N1CCN(c2ccc(Cl)c(Cl)c2)CC1` yielded an activation (% of control) of 87.7%.
With `Cc1c(CCO)c(=O)n(-c2ccccc2)n1S(=O)(=O)c1ccc(F)cc1` the activation (% of control) was 100%.
`CCCCCCC(=O)Nc1nc(C)c(-c2csc(Nc3cc(Cl)ccc3OC)n2)s1` gave an activation (% of control) of 105%.
With `COc1ccc(NC(=O)CC2C(=O)OCC3CCCCN32)cc1Cl` (stereo not drawn) the activation (% of control) was 102%.
In the case of `Cc1ccc(/C=N/NC(=O)COc2ccccc2-c2ccccc2)cc1`, the activation (% of control) is reported as 148% (active).
With `COC(=O)c1[nH]c2ccccc2c1NC(=O)CN1CCCc2ccccc21` the activation (% of control) was 154% (active).
In the case of `Cn1cc(CN2CCCC(CO)C2)c(-c2ccc(Oc3ccccc3)cc2)n1` (stereo not drawn), the activation (% of control) is reported as 108%.
In the case of `COCC(=O)Nc1cc(C(=O)OC)cc(C(=O)OC)c1`, the activation (% of control) is reported as 97.7%.
In the case of `Cc1ccc2c(c1)c1ncnc(N3CCc4ccccc4C3)c1n2C`, the activation (% of control) is reported as 133% (active).
With `Oc1c(C=Nc2cccc3nsnc23)ccc2ccccc12` the activation (% of control) was 144% (active).
`CC(C)CNC(=O)COC(=O)/C=C/c1ccco1` showed an activation (% of control) of 105%.
With `Oc1cccc(C2c3[nH]c4ccccc4c3CCN2Cc2cnn(-c3ccccc3)c2)c1` (stereo not drawn) the activation (% of control) was 138% (active).
Molecule `CC(=O)c1ccc(NC(=O)C(C)N(C)CC(=O)Nc2ccccc2Cl)cc1` (stereo not drawn) has an activation (% of control) of 96.3%.
Molecule `CSc1ncccc1C(=O)Nc1nc2ccc(F)cc2s1` has an activation (% of control) of 90.7%.
Molecule `COc1cccc2c1CCC(NC(C)=O)C2=O` (stereo not drawn) has an activation (% of control) of 104%.
Molecule `Cn1cccc1-c1nc2ccccc2n1C` has an activation (% of control) of 89.2%.
For `CSc1ccc(CN(C)CC(=O)NCc2ccc(F)cc2)cc1`, the activation (% of control) was 106%.
Molecule `CC(C)CCN1C(=O)c2ccc(C(=O)Nc3cccc(S(N)(=O)=O)c3)cc2C1=O` has an activation (% of control) of 93.1%.
For `Cc1ccc(C(C)(C)C)c(OCCCCN2CCCC2)c1`, the activation (% of control) was 95.5%.
`Cc1ccc2cc(C)c(N3CCC(C)CC3)nc2c1` showed an activation (% of control) of 86.1%.
With `COC(=O)c1c(-c2cccs2)csc1NC(=O)CSc1ncnc2sc(C)c(C)c12` the activation (% of control) was 93.1%.
For `CC12CN(NC(=O)c3ccc(Cl)cc3)C3(C#N)CC1CCC23C` (stereo not drawn), the activation (% of control) was 104%.
Work on `Cc1ccc(OCC(=O)N/N=C/c2ccncc2)cc1` yielded an activation (% of control) of 95.8%.
`COc1ccccc1-c1nnc(NC(=O)c2cccc(N3C(=O)CCC3=O)c2)o1` showed an activation (% of control) of 116%.
For `O=C(CSc1nnc(-c2c[nH]c3ccccc23)o1)c1ccccc1`, the activation (% of control) was 106%.
For `Cc1ccc(-c2cc(C(=O)Nc3nn[nH]n3)c3ccccc3n2)c(C)c1`, the activation (% of control) was 140% (active).
`CC1CCc2sc(C(=O)N/N=C/C3CCCCC3)cc2C1` (stereo not drawn) gave an activation (% of control) of 103%.
Molecule `NC(=O)c1ccc(NC(=O)COC(=O)C(Cc2ccccc2)NC(=O)c2ccccc2)cc1` (stereo not drawn) has an activation (% of control) of 92.8%.
With `COc1ccc(/C=N/Nc2ncnc3sc4c(c23)CCCC4)cc1O` the activation (% of control) was 147% (active).
Molecule `CCOC(=O)N1CCN(C(=O)c2cc3c(-c4ccc(Cl)cc4)nn(C)c3s2)CC1` has an activation (% of control) of 107%.
`COc1ccccc1CN(C)c1nnnn1-c1ccccc1` gave an activation (% of control) of 99.5%.
For `O=C(N/N=C/c1ccccn1)c1ccc(S(=O)(=O)N2CCCCCC2)cc1`, the activation (% of control) was 104%.
Molecule `C=CCn1c(-c2ccc3[nH]c(C)c(C)c3c2)n[nH]c1=S` has an activation (% of control) of 80.2%.
Molecule `COCCN(C(=O)c1ccccc1F)c1c(N)n(Cc2ccccc2)c(=O)[nH]c1=O` has an activation (% of control) of 89.7%.
With `Cc1ccc(C(=O)N2CCCC(c3ccccc3)=N2)cc1` the activation (% of control) was 92.1%.
In the case of `C=CCCC(=O)Nc1nc(C)c(-c2csc(Nc3ccc(Cl)cc3)n2)s1`, the activation (% of control) is reported as 159% (active).
`COc1cc(/C=C/C(=O)OCC(=O)NC(=O)NCc2ccccc2)ccc1OCC#N` showed an activation (% of control) of 95.5%.
`COc1ccc(NC(=O)C(=O)NCC(=O)Nc2cccc(C(F)(F)F)c2)cc1` gave an activation (% of control) of 98.3%.
In the case of `O=C(C1=C(O)C(=O)N(c2ncccn2)C1c1cccs1)c1ccco1` (stereo not drawn), the activation (% of control) is reported as 134% (active).
In the case of `Cc1ccc(C2C(C#N)C(C#N)N3CCCN23)cc1` (stereo not drawn), the activation (% of control) is reported as 141% (active).
In the case of `O=C(O)c1ccc(/C=N/NC(=S)NCc2ccccc2)cc1`, the activation (% of control) is reported as 96.6%.
For `CC(C)(C)C(=O)CN1C2=NCCN2c2ccccc21`, the activation (% of control) was 96.1%.
`COc1ccc([N+](=O)[O-])cc1NC(=O)C(C)OC(=O)C1c2ccccc2Oc2ccccc21` (stereo not drawn) gave an activation (% of control) of 106%.
In the case of `Cc1cc2oc(=O)cc(CN3CCN(S(=O)(=O)c4cccs4)CC3)c2cc1C(C)C`, the activation (% of control) is reported as 98.7%.
With `CCOC(=O)N1CCN(CC(=O)Nc2ccc(F)cc2)CC1` the activation (% of control) was 108%.
`O=C(O)CCCCc1nc2ccccc2s1` gave an activation (% of control) of 94.9%.
`COc1cc(NS(=O)(=O)c2ccc(N=Cc3c(C)[nH]n(-c4ccccc4)c3=O)cc2)nc(OC)n1` showed an activation (% of control) of 111%.
